Test results: PMC4629469 (Bioorganic & medicinal chemistry letters, 2015)

What was measured:
[1] = system: M1, M3, and M5 human mAChRs; experiment: [3H]NMS binding, comparison over all three mAChR subtypes
Summary of the method: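 Membranes from CHO cells stably expressing recombinant human M1, M3 or M5 mAChR. Inhibition of [3H]N-methylscopolamine binding by the test compound gives IC50, which is converted to Ki by the Cheng–Prusoff equation. Ki is the mean ± SEM of three independent experiments, each run in duplicate. Subtype comparisons use these Ki values at each receptor.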

[2] = biological target: T1, M1 recombinant human mAChRs (Homo sapiens, UniProt P11229); experiment: [3H]NMS binding to CHO cell membranes expressing M1 mAChR; details: vs compound 1
T1 sequence (P11229 1-460): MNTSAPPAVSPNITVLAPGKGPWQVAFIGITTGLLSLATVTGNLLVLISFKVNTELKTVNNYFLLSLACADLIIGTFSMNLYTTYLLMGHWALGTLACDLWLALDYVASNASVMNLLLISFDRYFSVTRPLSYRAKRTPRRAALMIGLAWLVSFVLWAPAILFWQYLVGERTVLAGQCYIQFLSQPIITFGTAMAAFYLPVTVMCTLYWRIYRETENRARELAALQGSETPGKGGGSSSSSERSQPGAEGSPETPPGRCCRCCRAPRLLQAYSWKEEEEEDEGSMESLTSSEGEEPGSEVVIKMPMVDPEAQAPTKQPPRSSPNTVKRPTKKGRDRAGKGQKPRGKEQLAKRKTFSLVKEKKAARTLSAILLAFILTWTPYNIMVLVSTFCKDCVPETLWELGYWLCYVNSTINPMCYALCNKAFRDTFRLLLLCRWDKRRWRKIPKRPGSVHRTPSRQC

[3] = biological target: M3 recombinant human mAChRs (Homo sapiens, UniProt P20309); experiment: [3H]NMS binding to CHO cell membranes expressing M3 mAChR; details: vs compound 1
M3 recombinant human mAChRs, sequence (P20309 whole entry): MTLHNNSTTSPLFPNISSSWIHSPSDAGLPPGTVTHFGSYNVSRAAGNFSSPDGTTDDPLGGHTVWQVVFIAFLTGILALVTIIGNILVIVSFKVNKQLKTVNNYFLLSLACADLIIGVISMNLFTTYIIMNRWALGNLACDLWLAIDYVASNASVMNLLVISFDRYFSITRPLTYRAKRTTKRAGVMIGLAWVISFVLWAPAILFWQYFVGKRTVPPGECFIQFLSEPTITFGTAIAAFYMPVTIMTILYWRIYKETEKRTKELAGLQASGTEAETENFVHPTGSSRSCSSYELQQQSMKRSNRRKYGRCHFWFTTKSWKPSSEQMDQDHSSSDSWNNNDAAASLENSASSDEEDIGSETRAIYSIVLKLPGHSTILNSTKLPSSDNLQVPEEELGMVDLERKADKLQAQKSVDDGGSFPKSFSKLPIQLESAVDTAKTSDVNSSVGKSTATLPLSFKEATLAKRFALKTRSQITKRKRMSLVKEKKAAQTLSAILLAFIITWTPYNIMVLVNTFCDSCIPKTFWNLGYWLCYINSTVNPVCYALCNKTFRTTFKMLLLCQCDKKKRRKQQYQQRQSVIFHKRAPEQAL

[4] = biological target: T2, M5 recombinant human mAChRs (Homo sapiens, UniProt P08912); experiment: [3H]NMS binding to CHO cell membranes expressing M5 mAChR; details: vs compound 1
T2 sequence (P08912 1-532): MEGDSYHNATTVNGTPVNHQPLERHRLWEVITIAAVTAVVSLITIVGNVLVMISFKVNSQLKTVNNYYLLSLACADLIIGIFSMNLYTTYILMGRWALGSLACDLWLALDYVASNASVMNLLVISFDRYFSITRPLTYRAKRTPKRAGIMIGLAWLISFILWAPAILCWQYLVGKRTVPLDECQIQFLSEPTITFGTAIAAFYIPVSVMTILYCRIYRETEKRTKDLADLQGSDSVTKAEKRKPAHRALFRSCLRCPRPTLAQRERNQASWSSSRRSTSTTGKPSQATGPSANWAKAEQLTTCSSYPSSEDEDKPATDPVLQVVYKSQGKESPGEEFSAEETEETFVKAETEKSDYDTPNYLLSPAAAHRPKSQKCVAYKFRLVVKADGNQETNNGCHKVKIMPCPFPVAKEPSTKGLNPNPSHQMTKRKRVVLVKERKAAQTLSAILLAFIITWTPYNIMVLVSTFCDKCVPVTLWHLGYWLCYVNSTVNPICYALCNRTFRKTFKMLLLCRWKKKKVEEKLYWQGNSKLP

Row | SMILES | fold increase in affinity of the reverse ester ([1]; 6a vs 4a, all three mAChRs) | fold higher affinity at M1 compared with compound 1 [2] | fold higher affinity at M3 compared with compound 1 [3] | decrease of affinity at M5 compared with compound 1 [4] | subtype selectivity ([1]; M5 over M1 and M3)
1 | COc1ccc(CCC(=O)OCC2(c3ccccc3)CCN(C)CC2)cc1OC [Compound 6a] | 1 to 3 fold | – | – | – | –
2 | COc1ccc(CCOC(=O)C2(c3ccccc3)CCN(C)CC2)cc1OC [Compound 4a] | – | 2 fold | 19 fold | 30% | not subtype selective
